Measured values from different studies.
Each line is one published result; the experiments were not run side by side.
Cell line: HepG2
Effect on: cell growth or viability

Compound	technique	time	CC50 [µM]
O=C(c1ccc(Nc2ncc(Cl)c(-c3ccc(Cl)s3)n2)cc1)N1CCC(N2CCCC2)CC1		44 h	5.1
COC(=O)c1c(C)ncn1CC(c1c[nH]c2ccc(C)cc12)c1c[nH]c2ccc(C)cc12	MTS	24 h	> 20
CC(=O)Nc1ccc(O)cc1	ATP luminescence		> 1000
COc1ccc(NC(=O)N2CCCCN3[C@H](COCCC(=O)O)[C@H](c4ccc(C#Cc5ccccc5)cc4)[C@@H]3C2)cc1			> 40
N=C(N)N1CC=C(c2coc(C(=O)Nc3ccc(C4=CCN(C(=N)N)CC4)c(F)c3)c2)CC1	MTS	24 h	129
Cc1cc(Nc2ccc(S(F)(F)(F)(F)F)cc2)n2ncnc2n1			> 50
CCOC(=O)c1c(C)ncn1CC(c1cn(C)c2ccc([N+](=O)[O-])cc12)c1cn(C)c2ccc([N+](=O)[O-])cc12	MTS	24 h	> 20
O=[N+]([O-])c1ccc(-c2nc3cccc(O)c3[nH]2)o1	resazurin	72 h	37
CCc1ncn(CC(c2c[nH]c3ccc(C)cc23)c2c[nH]c3ccc(C)cc23)c1C(=O)OC	MTS	24 h	> 20
N=C(N)NCc1ccc(NC(=O)c2ccc(C(=O)Nc3ccc(C4=CCN(C(=N)N)CC4)nn3)cc2)cc1	MTS	24 h	326
CCOC(=O)c1cn(CC(c2cn(C)c3ccc(C)cc23)c2cn(C)c3ccc(C)cc23)c(C)c1C(=O)OC	MTS	24 h	> 20
CC(C)c1c(C(=O)Nc2ccccc2)c(-c2ccccc2)c(-c2ccc(F)cc2)n1CC[C@@H](O)C[C@@H](O)CC(=O)O	MTT	24 h	~100
N=C(N)NCc1ccc(NC(=O)C23CCC(C(=O)Nc4ccc(C5=CCN(C(=N)N)CC5)cc4)(CC2)CC3)cc1	MTS	24 h	253
Cc1ccc(-c2nc(Nc3ccc(C(=O)N4CCC(N5CCCC5)CC4)cc3)ncc2Cl)s1		44 h	9.3
N=C(N)NCc1ccc(NC(=O)c2ccc(C(=O)Nc3ccc(C4=CCN(C(=N)N)CC4)cc3)cn2)cc1	MTS	24 h	739
C[C@@H]1[C@H](O)[C@@H](C)/C=C/C=C/C=C/C=C/C=C/C=C/C=C/[C@H](O[C@@H]2O[C@H](C)[C@@H](O)[C@H](N)[C@@H]2O)C[C@@H]2O[C@](O)(C[C@@H](O)C[C@@H](O)[C@H](O)CC[C@@H](O)C[C@@H](O)CC(=O)O[C@H]1C)C[C@H](O)[C@H]2C(=O)O	MTS	24 h	4.6
